Laboratory results published in ChEMBL document CHEMBL3351702, “Design, synthesis and characterization of fluoro substituted novel pyrazolylpyrazolines scaffold and their pharmacological screening” (Eur J Med Chem, 2014).
≈ marks a conversion by molar mass, not a printed value.

Key:
[1] = tested on: Mycobacterium tuberculosis; assay: Antituberculosis activity against Mycobacterium tuberculosis H37Rv assessed as inhibition of colony formation at 250 ug/ml after 4 weeks of incubation; assay type: functional; conditions: 672 h
Streptococcus pneumoniae = assay: Antimicrobial activity against Streptococcus pneumoniae MTCC 1936 assessed as absence of visible growth after 24 to 48 hrs by broth micro dilution method; assay type: functional
Aspergillus fumigatus = assay: Antimicrobial activity against Aspergillus fumigatus MTCC 3008 assessed as absence of visible growth after 24 to 48 hrs by broth micro dilution method; assay type: functional
Outline: (§1)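 Fungal broth microdilution following NCCLS, in Sabouraud dextrose broth, with compounds diluted from DMSO and inoculum adjusted to 10⁸ CFU/mL by turbidity. Growth read at 24 and 48 h. MIC is the highest dilution preventing turbidity after spot subculture. Griseofulvin and nystatin were the references.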

Escherichia coli = assay: Antimicrobial activity against Escherichia coli MTCC 443 assessed as absence of visible growth after 24 to 48 hrs by broth micro dilution method; assay type: functional
Salmonella typhi = assay: Antimicrobial activity against Salmonella typhi MTCC 98 assessed as absence of visible growth after 24 to 48 hrs by broth micro dilution method; assay type: functional, Salmonella enterica subsp. enterica serovar Typhi; conditions: Salmonella enterica
Vibrio cholerae = assay: Antimicrobial activity against Vibrio cholerae MTCC 3906 assessed as absence of visible growth after 24 to 48 hrs by broth micro dilution method; assay type: functional
Bacillus subtilis = assay: Antimicrobial activity against Bacillus subtilis MTCC 441 assessed as absence of visible growth after 24 to 48 hrs by broth micro dilution method; assay type: functional
Plasmodium falciparum = assay: Antimalarial activity against chloroquine ane quinine-sensitive ring stage of Plasmodium falciparum assessed as inhibition of parasite growth after 48 hrs; assay type: functional, organism-based
Outline: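 P. falciparum field strain from a Surat hospital, cultured by a modified Trager–Jensen method and synchronized with 5% D-sorbitol at ring stage. Rings at 1–2% parasitaemia and 2.5% haematocrit in hypoxanthine-free RPMI-1640 with 10% human plasma. Exposed to 7 concentrations, diluted from DMSO stocks, for one 48 h cycle at 37 °C. Growth inhibition % measured; IC50 by interpolation; duplicate runs, mean reported.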

Clostridium tetani = assay: Antimicrobial activity against Clostridium tetani MTCC 449 assessed as absence of visible growth after 24 to 48 hrs by broth micro dilution method; assay type: functional
Candida albicans = assay: Antimicrobial activity against Candida albicans MTCC 227 assessed as absence of visible growth after 24 to 48 hrs by broth micro dilution method; assay type: functional; outline: as §1

Row | Compound | inhibition at 250 µg/mL [1] [%] | MIC (Streptococcus pneumoniae) [mg/L] | MIC (Aspergillus fumigatus) [mg/L] | MIC (Escherichia coli) [mg/L] | MIC (Salmonella typhi) [mg/L] | MIC (Vibrio cholerae) [mg/L] | MIC (Bacillus subtilis) [mg/L] | IC50 (Plasmodium falciparum) [mg/L] | MIC (Clostridium tetani) [mg/L] | MIC (Candida albicans) [mg/L]
1 | Cc1nn(-c2ccccc2)c(Oc2ccccc2F)c1C1CC(c2ccc(F)cc2)=NN1c1ccc(F)cc1 (stereo not drawn) | 10 | 250 (≈ 477 µM) | 100 (≈ 191 µM) | 200 (≈ 381 µM) | 250 (≈ 477 µM) | 250 (≈ 477 µM) | 500 (≈ 953 µM) | 0.025 (≈ 0.0477 µM) | 250 (≈ 477 µM) | 1000 (≈ 1910 µM)
2 | O=C(N[C@H](CO)[C@H](O)c1ccc([N+](=O)[O-])cc1)C(Cl)Cl [CHLORAMPHENICOL] | – | 50 (≈ 155 µM) | – | 50 (≈ 155 µM) | 50 (≈ 155 µM) | 50 (≈ 155 µM) | 50 (≈ 155 µM) | – | 50 (≈ 155 µM) | –
3 | CC1(C)S[C@@H]2[C@H](NC(=O)[C@H](N)c3ccccc3)C(=O)N2[C@H]1C(=O)O [AMPICILLIN] | – | 100 (≈ 286 µM) | – | 100 (≈ 286 µM) | 100 (≈ 286 µM) | 100 (≈ 286 µM) | 250 (≈ 715 µM) | – | 250 (≈ 715 µM) | –
4 | C=C[C@H]1CN2CC[C@H]1C[C@H]2[C@H](O)c1ccnc2ccc(OC)cc12 [QUININE] | – | – | – | – | – | – | – | 0.268 (≈ 0.826 µM) | – | –
5 | Cc1nn(-c2ccccc2)c(Oc2cccc(C(F)(F)F)c2)c1C1CC(c2ccc(F)cc2)=NN1c1ccc(Br)cc1 (stereo not drawn) | 91 | 500 (≈ 787 µM) | 500 (≈ 787 µM) | 250 (≈ 393 µM) | 200 (≈ 315 µM) | 250 (≈ 393 µM) | 250 (≈ 393 µM) | 1.46 (≈ 2.3 µM) | 250 (≈ 393 µM) | 1000 (≈ 1570 µM)
6 | Cc1nn(-c2ccccc2)c(Oc2ccc(F)cc2)c1C1CC(c2ccc(F)cc2)=NN1c1ccc(Br)cc1 (stereo not drawn) | 96 | 500 (≈ 854 µM) | > 1000 | 200 (≈ 342 µM) | 200 (≈ 342 µM) | 500 (≈ 854 µM) | 500 (≈ 854 µM) | 0.025 (≈ 0.0427 µM) | 125 (≈ 214 µM) | 500 (≈ 854 µM)
7 | COC1=CC(=O)C[C@@H](C)[C@]12Oc1c(Cl)c(OC)cc(OC)c1C2=O [GRISEOFULVIN] | – | – | 100 (≈ 283 µM) | – | – | – | – | – | – | 500 (≈ 1420 µM)
8 | Cc1nn(-c2ccccc2)c(Oc2ccc(F)cc2)c1C1CC(c2ccc(F)cc2)=NN1c1ccc(F)cc1 (stereo not drawn) | 40 | 100 (≈ 191 µM) | > 1000 | 500 (≈ 953 µM) | 250 (≈ 477 µM) | 200 (≈ 381 µM) | 500 (≈ 953 µM) | 0.022 (≈ 0.0419 µM) | 250 (≈ 477 µM) | 200 (≈ 381 µM)
9 | Cc1nn(-c2ccccc2)c(Oc2cccc(F)c2)c1C1CC(c2ccc(F)cc2)=NN1c1ccc(Br)cc1 (stereo not drawn) | 56 | 500 (≈ 854 µM) | > 1000 | 500 (≈ 854 µM) | 200 (≈ 342 µM) | 125 (≈ 214 µM) | 250 (≈ 427 µM) | 0.06 (≈ 0.102 µM) | 250 (≈ 427 µM) | 250 (≈ 427 µM)
10 | CO[C@H]1/C=C/O[C@@]2(C)Oc3c(C)c(O)c4c(O)c(c(/C=N/N5CCN(C)CC5)c(O)c4c3C2=O)NC(=O)/C(C)=C\C=C\[C@H](C)[C@H](O)[C@@H](C)[C@@H](O)[C@@H](C)[C@H](OC(C)=O)[C@@H]1C [RIFAMPIN] | 98 | – | – | – | – | – | – | – | – | –
11 | NYSTATIN | – | – | 100 | – | – | – | – | – | – | 100
12 | COc1ccc(N2N=C(c3ccc(F)cc3)CC2c2c(C)nn(-c3ccccc3)c2Oc2cccc(C(F)(F)F)c2)cc1 (stereo not drawn) | 52 | 200 (≈ 341 µM) | 500 (≈ 852 µM) | 100 (≈ 170 µM) | 100 (≈ 170 µM) | 250 (≈ 426 µM) | 100 (≈ 170 µM) | 0.3 (≈ 0.511 µM) | 200 (≈ 341 µM) | 250 (≈ 426 µM)
13 | O=C(O)c1cn(C2CC2)c2cc(N3CCNCC3)c(F)cc2c1=O [CIPROFLOXACIN] | – | 25 (≈ 75.4 µM) | – | 25 (≈ 75.4 µM) | 25 (≈ 75.4 µM) | 25 (≈ 75.4 µM) | – | – | – | –
14 | COc1ccc(N2N=C(c3ccc(F)cc3)CC2c2c(C)nn(-c3ccccc3)c2Oc2ccc(F)cc2)cc1 (stereo not drawn) | 74 | 125 (≈ 233 µM) | 250 (≈ 466 µM) | 500 (≈ 932 µM) | 500 (≈ 932 µM) | 100 (≈ 186 µM) | 62.5 (≈ 116 µM) | 0.25 (≈ 0.466 µM) | 200 (≈ 373 µM) | 500 (≈ 932 µM)
15 | CCn1cc(C(=O)O)c(=O)c2cc(F)c(N3CCNCC3)cc21 [NORFLOXACIN] | – | 10 (≈ 31.3 µM) | – | 10 (≈ 31.3 µM) | 10 (≈ 31.3 µM) | 10 (≈ 31.3 µM) | 100 (≈ 313 µM) | – | 50 (≈ 157 µM) | –
16 | Cc1nn(-c2ccccc2)c(Oc2ccccc2F)c1C1CC(c2ccc(F)cc2)=NN1c1ccc(Br)cc1 (stereo not drawn) | 94 | 250 (≈ 427 µM) | 1000 (≈ 1710 µM) | 100 (≈ 171 µM) | 200 (≈ 342 µM) | 500 (≈ 854 µM) | 200 (≈ 342 µM) | 0.088 (≈ 0.15 µM) | 500 (≈ 854 µM) | 250 (≈ 427 µM)
17 | COc1ccc(N2N=C(c3ccc(F)cc3)CC2c2c(C)nn(-c3ccccc3)c2Oc2cccc(F)c2)cc1 (stereo not drawn) | 56 | 100 (≈ 186 µM) | > 1000 | 500 (≈ 932 µM) | 500 (≈ 932 µM) | 200 (≈ 373 µM) | 200 (≈ 373 µM) | 0.57 (≈ 1.06 µM) | 200 (≈ 373 µM) | 1000 (≈ 1860 µM)
18 | COc1ccc(N2N=C(c3ccc(F)cc3)CC2c2c(C)nn(-c3ccccc3)c2Oc2ccccc2F)cc1 (stereo not drawn) | 22 | 500 (≈ 932 µM) | 250 (≈ 466 µM) | 500 (≈ 932 µM) | 500 (≈ 932 µM) | 500 (≈ 932 µM) | 100 (≈ 186 µM) | 0.65 (≈ 1.21 µM) | 500 (≈ 932 µM) | 500 (≈ 932 µM)
